From ChEMBL document CHEMBL1157357, “Inhibition of siderophore biosynthesis in Mycobacterium tuberculosis with nucleoside bisubstrate analogues: structure-activity relationships of the nucleobase domain of 5'-O-[N-(salicyl)sulfamoyl]adenosine” (J Med Chem, 2008)
≈ marks a conversion by molar mass, not a printed value. Calls of active or inactive are those of the source. The calls are words filed in the database; no cut-off is given here.

Experiments:
[1] = tested on: Mycobacterium tuberculosis; assay: Antitubercular activity against Mycobacterium tuberculosis H37Rv in iron-deficient GAST medium after 10 to 14 days by broth dilution method; type: functional
Summary of the method: (§1)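 MIC99 by broth microdilution in quadruplicate in GAST, either iron-deficient or supplemented with 200 µM FeCl3. Compounds were added from DMSO stocks, with DMSO-treated controls. Inoculum was 10⁴-10⁵ cells/assay, incubation 37 °C for 10-14 days, and growth read as OD620. MIC99 is the lowest concentration completely inhibiting observable growth.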

[2] = tested on: Mycobacterium tuberculosis; assay: Antitubercular activity against Mycobacterium tuberculosis H37Rv in iron-replete GAST medium after 10 to 14 days by broth dilution method; type: functional; summary of the method: as §1
Vero = assay: Cytotoxicity against african green money Vero cells after 48 hrs by MTT assay; type: cell-based; details: Chlorocebus sabaeus
[3] = target: T1, Salicyl-AMP ligase / salicyl-S-ArCP synthetase (Mycobacterium tuberculosis, UniProt P71716); assay: Inhibition of Mycobacterium tuberculosis recombinant MbtA expressed in Escherichia coli by ATP-PPi exchange assay; details: read-out: Ki(app)
T1 sequence (P71716 whole entry): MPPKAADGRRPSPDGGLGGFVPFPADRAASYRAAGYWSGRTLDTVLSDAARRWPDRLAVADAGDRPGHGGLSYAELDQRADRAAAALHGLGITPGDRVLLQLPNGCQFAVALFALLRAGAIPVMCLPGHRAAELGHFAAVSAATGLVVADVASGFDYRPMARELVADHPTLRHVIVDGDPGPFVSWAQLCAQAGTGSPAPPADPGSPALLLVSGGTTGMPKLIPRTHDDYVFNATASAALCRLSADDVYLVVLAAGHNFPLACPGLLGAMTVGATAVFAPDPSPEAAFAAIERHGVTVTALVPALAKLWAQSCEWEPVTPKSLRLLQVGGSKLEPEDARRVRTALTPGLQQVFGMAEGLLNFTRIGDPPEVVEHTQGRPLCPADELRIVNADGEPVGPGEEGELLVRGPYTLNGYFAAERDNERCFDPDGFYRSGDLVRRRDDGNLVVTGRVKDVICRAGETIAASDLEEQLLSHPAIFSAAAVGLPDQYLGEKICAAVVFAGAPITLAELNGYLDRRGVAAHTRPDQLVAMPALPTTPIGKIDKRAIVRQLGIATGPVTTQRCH

[4] = Therapeutic index, ratio of IC50 for african green money Vero cells to MIC99 for Mycobacterium tuberculosis H37Rv; type: cell-based; details: monkey
[5] = tested on: Mycobacterium tuberculosis; assay: Ratio of MIC99 for Mycobacterium tuberculosis H37Rv in iron-replete GAST medium to MIC99 for Mycobacterium tuberculosis H37Rv in iron-deficient GAST medium; type: functional
Oryctolagus cuniculus = species on record: Oryctolagus cuniculus; assay: Inhibition of protein synthesis in T7 coupled rabbit reticulocyte system by luciferase based translation assay; type: functional

SMILES	MIC99 [1]	MIC99 [2]	IC50 (Vero)	Ki [3]	selectivity ratio [4]	Ratio [5]	Activity (Oryctolagus cuniculus)
CC(C)CNc1ncnc2c1ncn2[C@@H]1O[C@H](COS(=O)(=O)NC(=O)c2ccccc2O)[C@@H](O)[C@H]1O	> 100 µM	> 100 µM	> 100 µM	1.14 µM	–	–	–
CCN(CC)CC.Nc1nc(C#Cc2ccccc2)nc2c1ncn2[C@@H]1O[C@H](COS(=O)(=O)NC(=O)c2ccccc2O)[C@@H](O)[C@H]1O	0.049 µM	0.39 µM	> 100 µM	0.0004 µM	> 2000	8	–
O=C(NS(=O)(=O)OC[C@H]1O[C@@H](n2cnc3c(=O)[nH]cnc32)[C@H](O)[C@@H]1O)c1ccccc1O	> 100 µM	> 100 µM	> 100 µM	0.8 µM	–	–	–
CN(C)c1ncnc2c1ncn2[C@@H]1O[C@H](COS(=O)(=O)NC(=O)c2ccccc2O)[C@@H](O)[C@H]1O	50 µM (≈ 24.7 µg/mL)	–	> 100 µM	0.38 µM	–	–	–
CCN(CC)CC.O=C(NS(=O)(=O)OC[C@H]1O[C@@H](n2cnc3c(NC4CC4)ncnc32)[C@H](O)[C@@H]1O)c1ccccc1O	0.098 µM	6.25 µM	> 100 µM	0.00185 µM	–	64	–
Nc1nc(-c2cccc(-c3ccccc3)c2)nc2c1ncn2[C@@H]1O[C@H](COS(=O)(=O)NC(=O)c2ccccc2O)[C@@H](O)[C@H]1O	25 µM (≈ 15.5 µg/mL)	> 50 µM	> 100 µM	0.0014 µM	–	–	–
Nc1nc(-c2ccccc2)nc2c1ncn2[C@@H]1O[C@H](COS(=O)(=O)NC(=O)c2ccccc2O)[C@@H](O)[C@H]1O	0.049 µM (≈ 0.0266 µg/mL)	0.39 µM (≈ 0.212 µg/mL)	> 100 µM	–	–	–	–
CCCNc1ncnc2c1ncn2[C@@H]1O[C@H](COS(=O)(=O)NC(=O)c2ccccc2O)[C@@H](O)[C@H]1O.CCN(CC)CC	0.39 µM	1.56 µM	> 100 µM	0.0035 µM	–	4	–
[N-]=[N+]=Nc1nc2c(N)ncnc2n1[C@@H]1O[C@H](COS(=O)(=O)NC(=O)c2ccccc2O)[C@@H](O)[C@H]1O	> 50 µM	> 50 µM	> 100 µM	42.5 µM	–	–	–
Nc1ncnc2c1ncn2[C@@H]1O[C@H](COS(N)(=O)=O)[C@@H](O)[C@H]1O	–	–	–	–	–	–	Active
CC(C)Nc1ncnc2c1ncn2[C@@H]1O[C@H](COS(=O)(=O)[N-]C(=O)c2ccccc2O)[C@@H](O)[C@H]1O.[Na+]	25 µM	> 100 µM	> 100 µM	0.007 µM	–	>4	–
CCN(CC)CC.Nc1nc(Nc2ccccc2)nc2c1ncn2[C@@H]1O[C@H](COS(=O)(=O)NC(=O)c2ccccc2O)[C@@H](O)[C@H]1O	0.049 µM	0.39 µM	> 100 µM	0.00094 µM	> 2000	8	–
CCNc1ncnc2c1ncn2[C@@H]1O[C@H](COS(=O)(=O)[N-]C(=O)c2ccccc2O)[C@@H](O)[C@H]1O.[Na+]	0.39 µM	1.56 µM	> 100 µM	0.0044 µM	–	4	–
CCN(CC)CC.Nc1nc(I)nc2c1ncn2[C@@H]1O[C@H](COS(=O)(=O)NC(=O)c2ccccc2O)[C@@H](O)[C@H]1O	0.19 µM	3.12 µM	> 100 µM	0.00303 µM	–	16	–
Nc1nc(-c2ccc(-c3ccccc3)cc2)nc2c1ncn2[C@@H]1O[C@H](COS(=O)(=O)NC(=O)c2ccccc2O)[C@@H](O)[C@H]1O	25 µM (≈ 15.5 µg/mL)	> 50 µM	> 100 µM	0.00099 µM	–	–	–
CCN(CC)CC.Nc1ncnc2c1ccn2[C@@H]1O[C@H](COS(=O)(=O)NC(=O)c2ccccc2O)[C@@H](O)[C@H]1O	6.25 µM	50 µM	> 100 µM	0.0243 µM	–	8	–
O=C(NS(=O)(=O)OC[C@H]1O[C@@H](n2cnc3c(NC4CCCC4)ncnc32)[C@H](O)[C@@H]1O)c1ccccc1O	> 100 µM	> 100 µM	> 100 µM	9.41 µM	–	–	–
Nc1nc(-c2ccccc2-c2ccccc2)nc2c1ncn2[C@@H]1O[C@H](COS(=O)(=O)NC(=O)c2ccccc2O)[C@@H](O)[C@H]1O	> 50 µM	> 50 µM	> 100 µM	0.047 µM	–	–	–
CCN(CC)CC.Nc1cccc2c1ccn2C1CC(COS(=O)(=O)NC(=O)c2ccccc2O)[C@@H](O)[C@H]1O (single isomer, unassigned)	6.25 µM	50 µM	> 100 µM	0.0201 µM	–	8	–
O=C(NS(=O)(=O)OC[C@H]1O[C@@H](n2cnc3c(NCc4ccccc4)ncnc32)[C@H](O)[C@@H]1O)c1ccccc1O	> 100 µM	> 100 µM	> 100 µM	8.26 µM	–	–	–
Nc1ncnc2c1nc(N)n2[C@@H]1O[C@H](COS(=O)(=O)NC(=O)c2ccccc2O)[C@@H](O)[C@H]1O	> 50 µM	> 50 µM	> 100 µM	183 µM	–	–	–
CNc1ncnc2c1ncn2[C@@H]1O[C@H](COS(=O)(=O)[N-]C(=O)c2ccccc2O)[C@@H](O)[C@H]1O.[Na+]	0.39 µM	1.56 µM	> 100 µM	0.0016 µM	–	4	–
O=C(NS(=O)(=O)OC[C@H]1O[C@@H](n2cnc3c(NC4CCC4)ncnc32)[C@H](O)[C@@H]1O)c1ccccc1O	> 100 µM	> 100 µM	> 100 µM	0.124 µM	–	–	–
Nc1ncnc2c1nc(Br)n2[C@@H]1O[C@H](COS(=O)(=O)NC(=O)c2ccccc2O)[C@@H](O)[C@H]1O	> 50 µM	> 50 µM	> 100 µM	2.05 µM	–	–	–
